Sequences and labels used below:
B1: tRNA (parent)
chain: GUUCCGUUGGCGUAAUGGUAACGCGUCUCCCUCCUAAGGAGAAGACUGCGGGUUCGAGUCCCGUACGGAACG

Variants of B1 are the subject of this data set. Briefly: yeast fitness, log relative to wild type (ln ratio); higher = fitter; tRNA-Arg(CCU), competitive growth, 37 C, 1 M NaCl. The method, boiled down: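 For each genotype, fitness is defined as the natural log of its generation number over the wild type's. The tRNA-Arg(CCU) variant library was on a HIS3 centromeric plasmid in BY4742 with the chromosomal gene removed, and pools were first grown 4 generations in SC-HIS at 30 °C and then ~6.5 generations (~26.5 h) in SC-HIS 1M NaCl at 37 °C. Generations were calculated from OD-scaled log2 output/input frequency, weighted by inverse variance across replicates, using counts from 125 bp paired-end Illumina sequencing.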
Take AUUCCAUUGGCGUAAUGGUAACGCGUCUCCCUCCUAAGGAGAAGAUUGCGGGUUCGAGUCCCGUAAGGAUCG [G1A G6A C46U C66A A70U]: the “yeast fitness (ln)” value is -0.134.

On to AUUCCAUUGGCGUAAUGGUAACGCGUCUCCCUCCUAAGGAGAAGACUGCGGGUUCGAGUCCCGUAUGGGACG [G1A G6A C66U A69G], for which the “yeast fitness (ln)” value is -0.346.

As for AUUCCUUUGGCGUAAUGGUAACGCGUCUCCCUCCUAAGGAGACGACUGCGGGUUCGAGUCCCGUACGGAACG [G1A G6U A43C], the “yeast fitness (ln)” value is -0.192.

With AUUCCAUUGGCGUAAUGGUAACGCGUCUCCCUCCUAAGGAGAAGAUUGCGGGUUCGAGUCCCGUAUGGGUUG [G1A G6A C46U C66U A69G A70U C71U], the “yeast fitness (ln)” value was -0.363.

As for AUUCCAUUGGCGUAAUGGUAACGCGUCUCCCUCCUAAGGAGAAGACUGCGGGUUCGAGUCCCGUAUGGGGUG [G1A G6A C66U A69G A70G C71U], the “yeast fitness (ln)” value is -0.145.

In the case of AUUCCAUUGGCGUAAUGGUAACGCGUCUCCCUCCUAAGGAGAAGAUUGCGGGUUCGAGUCCCGUAUGGGAUG [G1A G6A C46U C66U A69G C71U], the “yeast fitness (ln)” value was -0.0213.

Take AUUCCUUUGGCGUAAUGGUAACGCGUCUCCCUCCUAAGGAGACGACUGCGGGUUCGAGUCCCGUACGGGGCG [G1A G6U A43C A69G A70G]: the “yeast fitness (ln)” value was -0.54.

Consider AUUCCUUUGGCGUAAUGGUAACGCGUCUCCCUCCUAAGGAGACGACUGCGGGUUCGAGUCCCGUACGGGUCG [G1A G6U A43C A69G A70U], for which the “yeast fitness (ln)” value was -0.326.

In the case of AUUCCAUUGGCGUAAUGGUAACGCGUCUCCCUCCUAAGGAGAAGAUUGCGGGUUCGAGUCCCGUACGGAGUG [G1A G6A C46U A70G C71U], the “yeast fitness (ln)” value was -0.208.

In the case of AUUCCAUUGGCGUAAUGGUAACGCGUCUCCCUCCUAAGGAGAAGAUUGCGGGUUCGAGUCCCGUAUGGAUUG [G1A G6A C46U C66U A70U C71U], the “yeast fitness (ln)” value was -0.0831.

On to AUUCCAUUGGCGUAAUGGUAACGCGUCUCCCUCCUAAGGAGAAGAUUGCGGGUUCGAGUCCCGUAUGGAGCG [G1A G6A C46U C66U A70G], for which the “yeast fitness (ln)” value was -0.189.

Turning to AUUCCAUUGGCGUAAUGGUAACGCGUCUCCCUCCUAAGGAGAAGAUUGCGGGUUCGAGUCCCGUAUGGAUCG [G1A G6A C46U C66U A70U], the “yeast fitness (ln)” value is -0.0452.

AUUCCAUUGGCGUAAUGGUAACGCGUCUCCCUCCUAAGGAGAAGACUGCGGGUUCGAGUCCCGUAAGGAUUG [G1A G6A C66A A70U C71U]: the “yeast fitness (ln)” value was -0.163.

Turning to AUUCCAUUGGCGUAAUGGUAACGCGUCUCCCUCCUAAGGAGAAGACUGCGGGUUCGAGUCCCGUAUGGAACG [G1A G6A C66U], the “yeast fitness (ln)” value was -0.113.

As for AUUCCAUUGGCGUAAUGGUAACGCGUUUCCCUCCUAAGGAGAAGACUGCGGGUUCGAGUCCCGUACGGAAUG [G1A G6A C27U C71U], the “yeast fitness (ln)” value is -0.238.

Regarding AUUCCAUUGGCGUAAUGGUAACGCGUCUCCCUCCUAAGGAGAAGACUGCGGGUUCGAGUCCCGUAAGGAAUG [G1A G6A C66A C71U], the “yeast fitness (ln)” value is -0.0846.

For AUUCCUUUGGCGUAAUGGUAACGCGUCUCCCUCCUAAGGAGACGAUUGCGGGUUCGAGUCCCGUACGGAUUG [G1A G6U A43C C46U A70U C71U], the “yeast fitness (ln)” value is -0.297.

On to AUUCCUUUGGCGUAAUGGUAACGCGUCUCCCUCCUAAGGAGACGACUGCGGGUUCGAGUCCCGUACGGAGUG [G1A G6U A43C A70G C71U], for which the “yeast fitness (ln)” value was -0.383.

As to AUUCCUUUGGCGUAAUGGUAACGCGUCUCCCUCCUAAGGAGACGAUUGCGGGUUCGAGUCCCGUAAGGGUUG [G1A G6U A43C C46U C66A A69G A70U C71U], the “yeast fitness (ln)” value is -0.301.

Turning to AUUCCUUUGGCGUAAUGGUAACGCGUCUCCCUCCUAAGGAGACGAUUGCGGGUUCGAGUCCCGUACGGAACG [G1A G6U A43C C46U], the “yeast fitness (ln)” value is -0.155.

For the variant AUUCCAUUGGCGUAAUGGUAACGCGUCUCCCUCCUAAGGAGAAGACUGCGGGUUCGAGUCCCGUAUGGAUUG [G1A G6A C66U A70U C71U], the “yeast fitness (ln)” value is -0.216.

On to AUUCCUUUGGCGUAAUGGUAACGCGUCUCCCUCCUAAGGAGACGAUUGCGGGUUCGAGUCCCGUACGGGUUG [G1A G6U A43C C46U A69G A70U C71U], for which the “yeast fitness (ln)” value is -0.434.

In the case of AUUCCAUUGGCGUAAUGGUAACGCGUCUCCCUCCUAAGGAGAAGAUUGCGGGUUCGAGUCCCGUAUGGGGUG [G1A G6A C46U C66U A69G A70G C71U], the “yeast fitness (ln)” value is -0.0914.

On to AUUCCAUUGGCGUAAUGGUAACGCGUCUCCCUCCUAAGGAGAAGACUGCGGGUUCGAGUCCCGUAUGGAGCG [G1A G6A C66U A70G], for which the “yeast fitness (ln)” value is -0.184.

As to AUUCCAUUGGCGUAAUGGUAACGCGUCUCCCUCCUAAGGAGAAGACUGCGGGUUCGAGUCCCGUAUGGAUCG [G1A G6A C66U A70U], the “yeast fitness (ln)” value is -0.0527.

Regarding AUUCCUUUGGCGUAAUGGUAACGCGUCUCCCUCCUAAGGAGACGAUUGCGGGUUCGAGUCCCGUAAGGAACG [G1A G6U A43C C46U C66A], the “yeast fitness (ln)” value was -0.278.

In the case of AUUCCUUUGGCGUAAUGGUAACGCGUCUCCCUCCUAAGGAGACGAUUGCGGGUUCGAGUCCCGUACGGAGCG [G1A G6U A43C C46U A70G], the “yeast fitness (ln)” value was -0.201.

Take AUUCCUUUGGCGUAAUGGUAACGCGUCUCCCUCCUAAGGAGACGAUUGCGGGUUCGAGUCCCGUACGGAUCG [G1A G6U A43C C46U A70U]: the “yeast fitness (ln)” value was -0.219.

For the variant AUUCCAUUGGCGUAAUGGUAACGCGUCUCCCUCCUAAGGAGAAGACUGCGGGUUCGAGUCCCGUAAGGAGUG [G1A G6A C66A A70G C71U], the “yeast fitness (ln)” value was -0.267.

On to AUUCCAUUGGCGUAAUGGUAACGCGUCUCCCUCCUAAGGAGAAGAUUGCGGGUUCGAGUCCCGUAAGGGGUG [G1A G6A C46U C66A A69G A70G C71U], for which the “yeast fitness (ln)” value is -0.151.

Consider AUUCCAUUGGCGUAAUGGUAACGCGUCUCCCUCCUAAGGAGAAGACUGCGGGUUCGAGUCCCGUAUGGGUUG [G1A G6A C66U A69G A70U C71U], for which the “yeast fitness (ln)” value was -0.266.

In the case of AUUCCAUUGGCGUAAUGGUAACGCGUCUCCCUCCUAAGGAGAAGAUUGCGGGUUCGAGUCCCGUACGGGAUG [G1A G6A C46U A69G C71U], the “yeast fitness (ln)” value was -0.252.

With AUUCCUUUGGCGUAAUGGUAACGCGUCUCCCUCCUAAGGAGACGACUGCGGGUUCGAGUCCCGUACGGGGUG [G1A G6U A43C A69G A70G C71U], the “yeast fitness (ln)” value was -0.398.

For the variant AUUCCAUUGGCGUAAUGGUAACGCGUCUCCCUCCUAAGGAGAAGACUGCGGGUUCGAGUCCCGUAAGGGGUG [G1A G6A C66A A69G A70G C71U], the “yeast fitness (ln)” value was -0.194.

Take AUUCCAUUGGCGUAAUGGUAACGCGUCUCCCUCCUAAGGAGAAGAUUGCGGGUUCGAGUCCCGUACGGGUCG [G1A G6A C46U A69G A70U]: the “yeast fitness (ln)” value was -0.0698.

With AUUCCAUUGGCGUAAUGGUAACGCGUCUCCCUCCUAAGGAGAAGAUUGCGGGUUCGAGUCCCGUACGGGGCG [G1A G6A C46U A69G A70G], the “yeast fitness (ln)” value was -0.123.

As to AUUCCUUUGGCGUAAUGGUAACGCGUCUCCCUCCUAAGGAGACGACUGCGGGUUCGAGUCCCGUACGGGAUG [G1A G6U A43C A69G C71U], the “yeast fitness (ln)” value is -0.28.
